ChEMBL document CHEMBL1139543, “Antineoplastic agents. 445. Synthesis and evaluation of structural modifications of (Z)- and (E)-combretastatin A-41” (J Med Chem, 2005)
Converted amounts (≈) assume the structure as drawn.

Tests used:
[1] = system: SW-1736; assay: Growth inhibition against human thyroid cell line( SW 1736); format: functional
[2] = system: BXPC-3; assay: Growth inhibition against human pancreas carcinoma cell line (BxPC-3); format: functional
[3] = system: DU-145; assay: Growth inhibition against human prostate cell line (DU-145); format: functional
[4] = system: P388; assay: Effective dose against murine P388 leukemia cell line; format: functional; settings: Mus musculus, read-out: ED50 (the source's name)
[5] = system: FaDu; assay: Growth inhibition against human pharynx FADU cell line; format: functional
[6] = target: Tubulin beta-1 chain (Homo sapiens, UniProt Q9H4B7); assay: Inhibition of tubulin polymerization upon incubation for 20 min at 30 degree C
Tubulin beta-1 chain, sequence (Q9H4B7 whole entry): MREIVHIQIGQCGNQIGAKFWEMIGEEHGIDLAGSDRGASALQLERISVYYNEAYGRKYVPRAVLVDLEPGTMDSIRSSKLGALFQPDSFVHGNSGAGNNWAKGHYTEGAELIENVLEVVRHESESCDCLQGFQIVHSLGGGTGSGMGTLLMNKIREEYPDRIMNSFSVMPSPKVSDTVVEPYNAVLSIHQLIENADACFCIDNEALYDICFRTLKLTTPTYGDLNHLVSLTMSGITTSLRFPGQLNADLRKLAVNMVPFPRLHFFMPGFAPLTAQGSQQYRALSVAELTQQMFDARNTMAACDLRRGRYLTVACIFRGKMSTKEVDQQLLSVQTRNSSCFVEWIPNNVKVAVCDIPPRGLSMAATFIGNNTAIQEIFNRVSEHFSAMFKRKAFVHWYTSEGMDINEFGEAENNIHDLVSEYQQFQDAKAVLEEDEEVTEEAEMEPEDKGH
How it was run: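 Purified tubulin at 10 µM (1.0 mg/mL) in 0.8 M monosodium glutamate, pH 6.6, with 4% (v/v) DMSO and varying compound concentrations. Preincubated 15 min at 37 °C, chilled on ice, then GTP (0.4 mM) added. Warmed from 0 °C to 30 °C, and assembly followed 20 min by turbidity at 350 nm. IC50 interpolated; at least two determinations; SD reported.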

[7] = system: SK-N-SH; assay: Growth inhibition against human neuroblastoma cell line (SK-N-SH); format: functional
[8] = system: NCI-H460; assay: Growth inhibition against human lung-NSC NCI-H460 cell line; format: functional
[9] = system: Neisseria gonorrhoeae; assay: Minimum inhibitory concentration against Neisseria gonorrhoeae was determined in the disk diffusion assay; value ranges from 50-100 ug/disk; format: functional
[10] = system: Micrococcus luteus; assay: Minimum inhibitory concentration against Micrococcus luteus was determined in the disk diffusion assay; value ranges from 12.5-25 ug/disk; format: functional
[11] = system: Staphylococcus aureus; assay: Minimum inhibitory concentration against Staphylococcus aureus was determined in the disk diffusion assay; value ranges from 50-100 ug/disk; format: functional
[12] = system: Enterococcus faecalis; assay: Minimum inhibitory concentration against Enterococcus faecalis was determined in the disk diffusion assay value ranges from 50-100 ug/disk; format: functional
[13] = system: Staphylococcus aureus; assay: Minimum inhibitory concentration against Staphylococcus aureus was determined in the disk diffusion assay; value ranges from 25-50 ug/disk; format: functional
[14] = system: Micrococcus luteus; assay: Minimum inhibitory concentration against Micrococcus luteus was determined in the disk diffusion assay; format: functional

SMILES | GI50 [1] | GI50 [2] | GI50 [3] | EC50 [4] | IC50 [6] | GI50 [7] | GI50 [8] | MIC [9] | MIC [10] | MIC [11] | MIC [12] | MIC [13] | MIC [14] | GI50 [5]
COc1ccc(/C=C\c2cc(OC)c(OC)c(OC)c2)cc1OCCN1CCN(C)CC1.Cl.Cl | > 10 µg/mL | > 10 µg/mL | 4.1 µg/mL | 1.6 µg/mL | > 40 µM | 2.8 µg/mL | 3.4 µg/mL |  |  |  |  |  |  | 2.9 µg/mL
COc1ccc(/C=C\c2cc(OC)c(OC)c(OC)c2)cc1Br | 0.034 µg/mL (≈ 0.0897 µM) | 0.007 µg/mL (≈ 0.0185 µM) | 0.027 µg/mL (≈ 0.0712 µM) | 0.16 µg/mL (≈ 0.422 µM) | 1.1 µM | 0.002 µg/mL (≈ 0.00527 µM) | 0.033 µg/mL (≈ 0.087 µM) |  |  |  |  |  |  | 0.0058 µg/mL (≈ 0.0153 µM)
COc1ccc(/C=C\c2cc(OC)c(OC)c(OC)c2)cc1OCCN1CCCC1.Cl | 0.6 µg/mL | 2 µg/mL | 0.35 µg/mL | 0.421 µg/mL | > 40 µM | 0.22 µg/mL | 0.34 µg/mL |  | 25 ug/disk | 100 ug/disk |  |  |  | 0.49 µg/mL
COc1ccc(/C=C\c2cc(OC)c(OC)c(OC)c2)cc1N | 0.0008 µg/mL (≈ 0.00254 µM) | 0.00043 µg/mL (≈ 0.00136 µM) | 0.00033 µg/mL (≈ 0.00105 µM) | > 0.01 µg/mL |  | 0.00023 µg/mL (≈ 0.000729 µM) | 0.00033 µg/mL (≈ 0.00105 µM) |  |  |  |  |  |  | 0.00053 µg/mL (≈ 0.00168 µM)
COc1ccc(/C=C\c2cc(OC)c(OC)c(OC)c2)cc1N(C)C | 0.8 µg/mL (≈ 2.33 µM) | 0.015 µg/mL (≈ 0.0437 µM) | 0.11 µg/mL (≈ 0.32 µM) | 0.9 µg/mL (≈ 2.62 µM) |  | 0.01 µg/mL (≈ 0.0291 µM) | 0.4 µg/mL (≈ 1.16 µM) |  |  |  |  |  |  | 0.09 µg/mL (≈ 0.262 µM)
COc1ccc(/C=C\c2cc(OC)c(OC)c(OC)c2)cc1OCCn1cccc1.Cl | 4.9 µg/mL | 2.3 µg/mL | 0.56 µg/mL | 0.0232 µg/mL | 20 µM | 0.0064 µg/mL | 0.0033 µg/mL |  |  |  |  |  |  | 0.003 µg/mL
COc1ccc(/C=C\c2cc(OC)c(OC)c(OC)c2)cc1O [COMBRETASTATIN A4] | 0.00026 µg/mL (≈ 0.000822 µM) | > 0.1 µg/mL | 0.00076 µg/mL (≈ 0.0024 µM) | 0.0026 µg/mL (≈ 0.00822 µM) |  | 0.00026 µg/mL (≈ 0.000822 µM) | 0.00056 µg/mL (≈ 0.00177 µM) |  |  |  |  |  |  | 0.00065 µg/mL (≈ 0.00205 µM)
COc1ccc(/C=C\c2cc(OC)c(OC)c(OC)c2)cc1OCCN1CCOCC1.Cl | 0.97 µg/mL | 2.9 µg/mL | 0.4 µg/mL | 0.634 µg/mL | > 40 µM | 0.22 µg/mL | 0.41 µg/mL | 100 ug/disk |  |  |  |  |  | 0.53 µg/mL

More lines, main results first:

GI50 [1] | GI50 [2] | GI50 [3] | EC50 [4] | IC50 [6] | GI50 [7] | GI50 [8] | MIC [9] | MIC [10] | MIC [11] | MIC [12] | MIC [13] | MIC [14] | SMILES | GI50 [5]
1.5 µg/mL | 0.82 µg/mL | 1.5 µg/mL | 19 µg/mL | 7.6 µM | 0.31 µg/mL | 0.56 µg/mL | 100 ug/disk | 25 ug/disk |  |  |  |  | COc1ccc(/C=C\c2cc(OC)c(OC)c(OC)c2)cc1OCCn1ccnc1.Cl | 0.67 µg/mL
1 µg/mL (≈ 2.28 µM) | 2.7 µg/mL (≈ 6.16 µM) | 0.59 µg/mL (≈ 1.35 µM) | 2.87 µg/mL (≈ 6.55 µM) | > 40 µM | 3 µg/mL (≈ 6.84 µM) | 0.42 µg/mL (≈ 0.958 µM) |  |  |  |  |  |  | COc1ccc(/C=C\c2cc(OC)c(OC)c(OC)c2)cc1OCCOS(C)(=O)=O | 0.41 µg/mL (≈ 0.935 µM)
0.38 µg/mL (≈ 1.01 µM) | 0.26 µg/mL (≈ 0.694 µM) | 0.43 µg/mL (≈ 1.15 µM) | 0.63 µg/mL (≈ 1.68 µM) | 6.5 µM | 0.18 µg/mL (≈ 0.481 µM) | 0.37 µg/mL (≈ 0.988 µM) | 100 ug/disk |  |  |  |  |  | COc1ccc(/C=C\c2cc(OC)c(OC)c(OC)c2)cc1OCCCO | 0.63 µg/mL (≈ 1.68 µM)
1.1 µg/mL | > 10 µg/mL | 3.4 µg/mL | 0.255 µg/mL | > 40 µM | 1.5 µg/mL | 3.3 µg/mL | 100 ug/disk |  |  | 100 ug/disk | 50 ug/disk | <6.25 ug/disk | CCN(CC)CCOc1cc(/C=C\c2cc(OC)c(OC)c(OC)c2)ccc1OC.Cl | 1.1 µg/mL
